Data on nine compounds can be found in ChEMBL document CHEMBL1123156 (J Med Chem, 1986).

pIC50, pKi: −log10 of the molar value.

Data set [1] concerns the target T1, Cholesterol side-chain cleavage enzyme, mitochondrial (cytochrome P450scc) (Bos taurus, UniProt P00189).
T1 sequence (P00189 whole entry): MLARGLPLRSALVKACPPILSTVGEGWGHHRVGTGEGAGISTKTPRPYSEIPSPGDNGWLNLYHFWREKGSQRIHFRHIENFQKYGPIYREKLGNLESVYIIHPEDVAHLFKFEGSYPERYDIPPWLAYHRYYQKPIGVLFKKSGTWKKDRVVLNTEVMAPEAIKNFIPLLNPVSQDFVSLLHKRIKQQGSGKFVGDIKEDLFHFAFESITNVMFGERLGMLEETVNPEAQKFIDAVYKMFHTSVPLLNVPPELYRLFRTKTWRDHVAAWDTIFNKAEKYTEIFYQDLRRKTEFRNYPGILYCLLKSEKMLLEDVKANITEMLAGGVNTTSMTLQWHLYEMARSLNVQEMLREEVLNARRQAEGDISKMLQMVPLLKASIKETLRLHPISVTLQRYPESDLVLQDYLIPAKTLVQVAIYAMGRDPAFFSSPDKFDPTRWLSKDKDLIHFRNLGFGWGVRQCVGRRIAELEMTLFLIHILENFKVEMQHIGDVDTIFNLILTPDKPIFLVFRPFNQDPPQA
Briefly: Inhibition of Bovine adrenal cholesterol side chain cleavage cytochrome P450 at 50 ug/mL. To be noted: cattle. In outline:
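Bovine adrenal CSCC enzyme (cholesterol to pregnenolone) preparation. Inhibitor at 50 μg/mL, the highest concentration tested. Result is percent inhibition relative to uninhibited control, as the mean of two determinations (variability <10%).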

In data set [2] the target is T2, Aromatase (Homo sapiens, UniProt P11511).
T2 sequence (P11511 whole entry): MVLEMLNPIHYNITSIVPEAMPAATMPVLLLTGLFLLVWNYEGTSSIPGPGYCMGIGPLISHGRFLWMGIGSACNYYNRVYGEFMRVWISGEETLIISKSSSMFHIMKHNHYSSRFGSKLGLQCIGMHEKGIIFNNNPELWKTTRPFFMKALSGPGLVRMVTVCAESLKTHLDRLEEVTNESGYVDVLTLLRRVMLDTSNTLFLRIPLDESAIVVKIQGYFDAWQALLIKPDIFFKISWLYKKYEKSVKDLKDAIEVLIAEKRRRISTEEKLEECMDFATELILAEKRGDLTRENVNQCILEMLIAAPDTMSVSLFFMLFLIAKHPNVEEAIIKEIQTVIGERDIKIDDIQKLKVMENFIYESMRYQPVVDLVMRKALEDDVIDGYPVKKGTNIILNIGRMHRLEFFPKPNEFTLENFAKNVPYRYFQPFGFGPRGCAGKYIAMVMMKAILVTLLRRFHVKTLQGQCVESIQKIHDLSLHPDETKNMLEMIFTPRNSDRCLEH

Data set [3] has as its target T2, Aromatase. The source holds these as a separate data set.
The target in data set [4] is T2, Aromatase. Description: Inhibition of Cytochrome P450 19A1 at 20 ug/mL. In outline:
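Human placental aromatase preparation. Inhibitor at 20 μg/mL. Result is percent inhibition of androgen aromatization relative to control.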

Data set [5] concerns the target T2, Aromatase. The source holds these as a separate data set.

For orientation: inhibition means the change of the read-out against control, counted positive when it falls. What is called pIC50 is the IC50 on a negative log10 scale, so that one unit is a factor of ten. A high value points to a small IC50. `Nc1ccc(C2CC(=O)NC2=O)cc1` (stereo not given) showed an inhibition at 50 ug/mL in data set [1] of 30%. Moreover, the negative-log IC50 (pIC50) was 4.70 on Aromatase [2] and 4.99 on Aromatase [3].
As to `CCC1(c2ccc(N)cc2)CC(=O)N(C)C1=O` (stereo not given), in data set [1], the inhibition at 50 ug/mL stood at 0%.
For the compound `NC(=O)CCc1ccc([N+](=O)[O-])cc1`, the inhibition at 20 µg/mL against Aromatase [4] was 8%. The same compound returned an inhibition at 50 ug/mL in data set [1] of 28%.
By pKi is commonly meant −log10 of the Ki, conventionally taken in molar units. Lower therefore signals a large Ki. As to `CC1(c2ccc(N)cc2)CC(=O)NC1=O` (stereo not given), the pKi at Aromatase [5] was 6.10. Further, the inhibition at 50 ug/mL in data set [1] is 0%. Besides, the values for the negative logarithm of the IC50 (pIC50) against Aromatase [2] and against Aromatase [3] were 4.90 and 5.00, respectively.
The corresponding values for `CCC1(c2ccc(N)cc2)CC(=O)NC1=O` (stereo not given) are 6.00, 38%, 4.87 and 5.08.
In turn, `NC(=O)CCc1ccc(N)cc1` returned an inhibition at 20 µg/mL at Aromatase [4] of 38%. The compound further had an inhibition at 50 ug/mL in data set [1] of 19%.
In the case of `CCC1(c2ccc(N)cc2)CCC(=O)NC1=O` (stereo not given) [AMINOGLUTETHIMIDE], in data set [1], the inhibition at 50 ug/mL amounted to 83%.
For the compound `CN1C(=O)CC(c2ccc(N)cc2)C1=O` (stereo not given), the negative-log Ki (pKi) at Aromatase [5] was 5.76. For the same compound, the inhibition at 50 ug/mL in data set [1] turned out to be 30%. For the same compound, the pIC50 against Aromatase [2] is 4.78; on Aromatase [3] it was 5.00.
The corresponding values for `CN1C(=O)CC(C)(c2ccc(N)cc2)C1=O` (stereo not given) are 5.76, 30%, 4.81 and 5.00.
